Reference: ChEMBL document CHEMBL1275441, “Effect of impaired renal function on the pharmacokinetics of tomopenem (RO4908463/CS-023), a novel carbapenem” (Antimicrob Agents Chemother, 2008)

Columns and labels:
Homo sapiens [1] = assay: Drug metabolism in human with creatinine clearance of 30-49 ml/min assessed as RO4957463 AUC (infinity) at 1500 mg, iv administered as single dose measured after 60 mins; type: ADME, organism-based; set-up: dose 1500 mg, route intravenous, time infinity; conditions: in vivo, 1 h
Summary of the method: (§1)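 Single 1,500 mg i.v. infusion over 60 min, eight subjects per renal-function group (creatinine clearance by Cockcroft-Gault at screening). Blood was sampled predose and at 1–48 h, and the plasma was stabilized 1:1 with 0.5 M MOPS pH 6.0, kept from light and frozen at −70°C. Parent and metabolite were measured by a validated bioanalytical method. Noncompartmental analysis: t1/2 = ln2/λz from ≥3 terminal points, Cmax/Tmax from raw data, ratio = AUC∞ metabolite/parent.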

Homo sapiens [2] = assay: Ratio of RO4957463 AUC (infinity) to compound AUC (infinity) in human with creatinine clearance of => 80 ml/min at 1500 mg, iv administered as single dose measured after 60 mins; type: ADME, organism-based; conditions: in vivo, 1 h; summary of the method: as §1
Homo sapiens [3] = assay: Ratio of RO4957463 AUC (infinity) to compound AUC (infinity) in human with creatinine clearance of 50-79 ml/min at 1500 mg, iv administered as single dose measured after 60 mins; type: ADME, organism-based; conditions: in vivo, 1 h; summary of the method: as §1
Homo sapiens [4] = assay: Ratio of RO4957463 AUC (infinity) to compound AUC (infinity) in human with creatinine clearance of 30-49 ml/min at 1500 mg, iv administered as single dose measured after 60 mins; type: ADME, organism-based; conditions: in vivo, 1 h; summary of the method: as §1
[5] = Renal clearance in human with creatinine clearance of 30-49 ml/min at 1500 mg, iv administered as single dose after 24 hrs; type: ADME, organism-based, Kidney; conditions: in vivo, read-out: CL_renal (converted)
Summary of the method: (§2)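 After a single 1,500 mg i.v. infusion over 60 min, urine was collected 0–6, 6–12 and 12–24 h post-dose, with volume and pH recorded. Aliquots were mixed 1:1 with 0.5 M MOPS, protected from light and frozen at −70°C. Parent and metabolite were assayed by a validated method. CLR = Ae24/plasma AUC24. n = 8 per group, mean ± SD.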

Homo sapiens [6] = assay: Drug excretion in human with creatinine clearance of => 80 ml/min at 1500 mg, iv administered as single dose after 24 hrs; type: ADME, organism-based; conditions: in vivo; summary of the method: as §2
Homo sapiens [7] = assay: Drug excretion in human with creatinine clearance of =< 30 ml/min at 1500 mg, iv administered as single dose after 24 hrs; type: ADME, organism-based; conditions: in vivo; summary of the method: as §2
[8] = Dose normalized excretion in human with creatinine clearance of => 80 ml/min at 1500 mg, iv administered as single dose after 24 hrs; type: ADME, organism-based; conditions: in vivo, read-out: Activity; summary of the method: as §2
[9] = Dose normalized excretion in human with creatinine clearance of 50-79 ml/min at 1500 mg, iv administered as single dose after 24 hrs; type: ADME, organism-based; conditions: in vivo, read-out: Activity; summary of the method: as §2
[10] = Dose normalized excretion in human with creatinine clearance of 30-49 ml/min at 1500 mg, iv administered as single dose after 24 hrs; type: ADME, organism-based; conditions: in vivo, read-out: Activity; summary of the method: as §2
[11] = Total clearance in healthy human at 700 mg, iv administered as single dose; type: ADME, organism-based; conditions: in vivo
[12] = Cmax in human with creatinine clearance of 50-79 ml/min at 1500 mg, iv administered as single dose measured after 60 mins; type: ADME, organism-based; set-up: dose 1500 mg, route intravenous; conditions: in vivo; summary of the method: as §1
[13] = Cmax in human with creatinine clearance of => 80 ml/min at 1500 mg, iv administered as single dose measured after 60 mins; type: ADME, organism-based; set-up: dose 1500 mg, route intravenous; conditions: in vivo; summary of the method: as §1
[14] = Cmax in human with creatinine clearance of 30-49 ml/min at 1500 mg, iv administered as single dose measured after 60 mins; type: ADME, organism-based; set-up: dose 1500 mg, route intravenous; conditions: in vivo; summary of the method: as §1
[15] = Tmax in human with creatinine clearance of 50-79 ml/min at 1500 mg, iv administered as single dose; type: ADME, organism-based; conditions: in vivo
Summary of the method: (§3)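 Eight subjects per CL_CR group (Cockcroft-Gault) received 1,500 mg i.v. over 60 min. Plasma was sampled predose and from 1 to 48 h, mixed with equal-volume 0.5 M MOPS pH 6.0, frozen at −70°C light-protected, and assayed by a validated method. Parameters were derived noncompartmentally from actual times, with T_max taken from raw data as a median and CL/V_ss as means ± SD.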

[16] = Tmax in human with creatinine clearance of 30-49 ml/min at 1500 mg, iv administered as single dose; type: ADME, organism-based; conditions: in vivo; summary of the method: as §3
[17] = Apparent half-life in human with creatinine clearance of 30-49 ml/min at 1500 mg, iv administered as single dose; type: ADME, organism-based; conditions: in vivo; summary of the method: as §1
[18] = Apparent half-life in human with creatinine clearance of =< 30 ml/min at 1500 mg, iv administered as single dose; type: ADME, organism-based; conditions: in vivo; summary of the method: as §1
[19] = AUC (infinity) in human with creatinine clearance of => 80 ml/min at 1500 mg, iv administered as single dose measured after 60 mins; type: ADME, organism-based; set-up: dose 1500 mg, time infinity, route intravenous; conditions: plasma; summary of the method: as §1
[20] = AUC (infinity) in human with creatinine clearance of 30-49 ml/min at 1500 mg, iv administered as single dose measured after 60 mins; type: ADME, organism-based; set-up: dose 1500 mg, route intravenous, time infinity; conditions: plasma; summary of the method: as §1
[21] = Volume of distribution at steady state in human with creatinine clearance of => 80 ml/min at 1500 mg, iv administered as single dose measured after 60 mins; type: ADME, organism-based; conditions: in vivo, read-out: Vdss; summary of the method: as §3
Homo sapiens [22] = assay: Drug metabolism in human with creatinine clearance of => 80 ml/min assessed as RO4957463 Cmax at 1500 mg, iv administered as single dose measured after 60 mins; type: ADME, organism-based; set-up: dose 1500 mg, route intravenous; conditions: in vivo, 1 h; summary of the method: as §1
Homo sapiens [23] = assay: Drug metabolism in human with creatinine clearance of 50-79 ml/min assessed as RO4957463 Cmax at 1500 mg, iv administered as single dose measured after 60 mins; type: ADME, organism-based; set-up: dose 1500 mg, route intravenous; conditions: in vivo, 1 h; summary of the method: as §1
Homo sapiens [24] = assay: Drug metabolism in human with creatinine clearance of => 80 ml/min assessed as RO4957463 Tmax at 1500 mg, iv administered as single dose; type: ADME, organism-based; conditions: in vivo; summary of the method: as §1
Homo sapiens [25] = assay: Drug metabolism in human with creatinine clearance of 50-79 ml/min assessed as RO4957463 Tmax at 1500 mg, iv administered as single dose measured after 60 mins; type: ADME, organism-based; conditions: in vivo, 1 h; summary of the method: as §1
Homo sapiens [26] = assay: Drug metabolism in human with creatinine clearance of =< 30 ml/min assessed as RO4957463 Tmax at 1500 mg, iv administered as single dose; type: ADME, organism-based; conditions: in vivo; summary of the method: as §1
Homo sapiens [27] = assay: Drug metabolism in human with creatinine clearance of => 80 ml/min assessed as RO4957463 apparent half life at 1500 mg, iv administered as single dose; type: ADME, organism-based; conditions: in vivo; summary of the method: as §1

SMILES: C[C@@H](O)[C@H]1C(=O)N2C(C(=O)O)=C(S[C@H]3C[C@@H](C(=O)N4CC[C@H](NC(=O)CNC(=N)N)C4)N(C)C3)[C@H](C)[C@H]12 [TOMOPENEM]
- AUC (Homo sapiens [1]): 115 µg·h/mL
- Ratio (Homo sapiens [2]): 0.1
- Ratio (Homo sapiens [3]): 0.12
- Ratio (Homo sapiens [4]): 0.21
- CL renal at 24 h [5]: 33 mL/min
- Activity (Homo sapiens [6]): 862 mg
- Activity (Homo sapiens [7]): 618 mg
- dose excreted at 24 h [8]: 57.4%
- dose excreted at 24 h [9]: 72.6%
- dose excreted at 24 h [10]: 62.6%
- clearance [11]: 135 mL/min
- Cmax [12]: 106 µg/mL
- Cmax [13]: 81.4 µg/mL
- Cmax [14]: 100 µg/mL
- Tmax [15]: 1 h
- Tmax [16]: 1 h
- half-life [17]: 275 min
- half-life [18]: 476 min
- AUC(0-inf) [19]: 191 µg·h/mL
- AUC(0-inf) [20]: 517 µg·h/mL
- Vd [21]: 18.8 L
- Cmax (Homo sapiens [22]): 3.51 µg/mL
- Cmax (Homo sapiens [23]): 4.31 µg/mL
- Tmax (Homo sapiens [24]): 1.01 h
- Tmax (Homo sapiens [25]): 1 h
- Tmax (Homo sapiens [26]): 13.5 h
- t1/2 (Homo sapiens [27]): 2.98 h
